The source of these data is ChEMBL document CHEMBL1127358 (J Med Chem, 1994).

Molecules are shown by their SMILES. Bounds are passed on as bounds.

The nature of test [1]: Tested for affinity constant against M4 muscarinic receptor in NG 108-15 cell homogenates using [3H]NMS. It counts as cell-based.
In test [2] the target is T1, Muscarinic acetylcholine receptor M3 (Cavia porcellus, UniProt Q8VH26). The test can be described thus: Antagonistic activity against M3 muscarinic receptor in guinea pig left ileum derived by plotting log(DR - 1) vs log[antagonist]. It counts as functional, tissue-based. The conditions noted are these: read-out: pA2 (converted). In a few lines:
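Guinea pig tissue. Ileum: terminal segments about 2 cm, 1 g tension, 37 °C, Tyrode solution, isotonic recording. Carbachol dose–response curves (0.01–0.5 μM) at 30 min intervals, second curve as control. Repeated after 60 min antagonist incubation. Dose ratios at agonist EC50, one to six antagonist concentrations, each tested 4–8 times. pA2 from Schild plot of log(DR−1); mean ± SE.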

In test [3] the target is T2, Muscarinic acetylcholine receptor M2 (Rattus norvegicus, UniProt P10980).
T2 sequence (P10980 whole entry): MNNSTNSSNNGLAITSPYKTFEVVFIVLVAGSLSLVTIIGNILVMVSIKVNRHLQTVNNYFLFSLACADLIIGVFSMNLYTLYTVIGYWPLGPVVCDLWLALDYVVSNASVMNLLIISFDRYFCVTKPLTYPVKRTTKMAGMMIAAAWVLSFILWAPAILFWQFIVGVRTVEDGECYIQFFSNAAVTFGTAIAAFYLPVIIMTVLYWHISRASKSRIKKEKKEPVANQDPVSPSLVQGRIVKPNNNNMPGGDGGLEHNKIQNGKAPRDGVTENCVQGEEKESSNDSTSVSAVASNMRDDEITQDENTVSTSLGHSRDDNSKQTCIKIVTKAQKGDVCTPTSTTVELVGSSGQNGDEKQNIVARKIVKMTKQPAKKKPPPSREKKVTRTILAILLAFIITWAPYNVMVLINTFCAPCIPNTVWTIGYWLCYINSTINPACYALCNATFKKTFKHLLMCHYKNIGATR
The test can be described thus: Tested for affinity constant against M2 muscarinic receptor rat heart using [3H]-NMS.

In test [4] the target is T3, Muscarinic acetylcholine receptor M1 (Rattus norvegicus, UniProt P08482).
T3 sequence (P08482 whole entry): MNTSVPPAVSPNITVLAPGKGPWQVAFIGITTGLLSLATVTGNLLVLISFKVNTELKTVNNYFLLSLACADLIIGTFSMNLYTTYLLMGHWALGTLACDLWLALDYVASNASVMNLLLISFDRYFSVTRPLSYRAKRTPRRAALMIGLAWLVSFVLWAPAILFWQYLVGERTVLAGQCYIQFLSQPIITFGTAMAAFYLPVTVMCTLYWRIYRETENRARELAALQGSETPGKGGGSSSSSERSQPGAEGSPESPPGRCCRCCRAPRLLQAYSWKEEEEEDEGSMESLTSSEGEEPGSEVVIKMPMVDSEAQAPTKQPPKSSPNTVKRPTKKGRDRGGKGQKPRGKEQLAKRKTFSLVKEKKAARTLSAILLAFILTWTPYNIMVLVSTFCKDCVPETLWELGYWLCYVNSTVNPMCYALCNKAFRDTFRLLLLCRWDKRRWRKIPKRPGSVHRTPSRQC
The test can be described thus: Tested for affinity constant against M1 muscarinic receptor in rat cortex using [3H]pirenzepine.

Test [5] concerns the target Muscarinic acetylcholine receptor M2 (Cavia porcellus). Kind of test: Antagonistic activity against M2 muscarinic receptor in guinea pig left atrium derived by plotting log(DR - 1) vs log[antagonist]. The conditions noted are these: read-out: pA2 (converted).
In test [6] the test system is Muscarinic acetylcholine receptors M2 & M3 (Cavia porcellus). The test can be described thus: Selectivity ratio is the antilog of the difference between the pA2 values at guinea pig left atrium and ileum muscarinic receptors.
For test [7], the target named is Muscarinic acetylcholine receptor M3 (Rattus norvegicus, UniProt P08483). Kind of test: Tested for affinity constant against M3 muscarinic receptor in rat submaxillary gland using [3H]NMS. It counts as tissue-based.
Test [8] deals with T1, Muscarinic acetylcholine receptor M3. Kind of test: Antagonistic activity against M3 muscarinic receptor in guinea pig left ileum derived by plotting log(DR - 1) vs log[antagonist]; inactive up to a concentration of 10. It counts as functional, tissue-based. The conditions noted are these: read-out: pA2 (converted). In a few lines: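 Guinea pig ileum segments at 37 °C in Tyrode solution, isotonic recording. Carbachol dose–response curves were run before and after 60 min antagonist incubation. Compounds were tested up to 10 μM antagonist, and inactivity was scored up to that concentration.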

Test [9] has as its target Muscarinic acetylcholine receptor M3 (Rattus norvegicus) (UniProt P08483). Kind of test: Inhibitory activity against M3 muscarinic receptor binding in rat submaxillary gland by [3H]NMS at 10 uM concentration. It is filed as tissue-based. The gist of the method:
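Rat submaxillary gland homogenate. […] Nonspecific binding defined with 10 μM atropine. Percent inhibition of specific binding scored, with IC50 not derivable when inhibition stayed below 50%.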

T1 sequence (Q8VH26 whole entry): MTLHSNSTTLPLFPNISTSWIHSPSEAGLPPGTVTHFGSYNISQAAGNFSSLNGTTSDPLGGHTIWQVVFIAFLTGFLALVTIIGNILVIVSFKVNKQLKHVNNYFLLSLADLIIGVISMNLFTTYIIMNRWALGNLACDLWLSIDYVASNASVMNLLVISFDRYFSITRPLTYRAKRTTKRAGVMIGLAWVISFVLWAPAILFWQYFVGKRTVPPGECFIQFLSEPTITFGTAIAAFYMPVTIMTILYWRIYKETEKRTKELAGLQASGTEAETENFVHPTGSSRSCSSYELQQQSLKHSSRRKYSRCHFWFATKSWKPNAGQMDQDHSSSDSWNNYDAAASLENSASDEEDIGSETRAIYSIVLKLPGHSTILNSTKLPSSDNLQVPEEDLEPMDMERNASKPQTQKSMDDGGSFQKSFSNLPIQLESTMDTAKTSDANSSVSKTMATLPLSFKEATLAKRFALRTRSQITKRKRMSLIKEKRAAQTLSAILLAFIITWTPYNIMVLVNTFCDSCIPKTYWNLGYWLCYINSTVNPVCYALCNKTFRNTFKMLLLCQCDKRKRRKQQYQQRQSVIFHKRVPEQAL
Muscarinic acetylcholine receptor M3 (Rattus norvegicus, UniProt P08483), sequence (P08483 whole entry): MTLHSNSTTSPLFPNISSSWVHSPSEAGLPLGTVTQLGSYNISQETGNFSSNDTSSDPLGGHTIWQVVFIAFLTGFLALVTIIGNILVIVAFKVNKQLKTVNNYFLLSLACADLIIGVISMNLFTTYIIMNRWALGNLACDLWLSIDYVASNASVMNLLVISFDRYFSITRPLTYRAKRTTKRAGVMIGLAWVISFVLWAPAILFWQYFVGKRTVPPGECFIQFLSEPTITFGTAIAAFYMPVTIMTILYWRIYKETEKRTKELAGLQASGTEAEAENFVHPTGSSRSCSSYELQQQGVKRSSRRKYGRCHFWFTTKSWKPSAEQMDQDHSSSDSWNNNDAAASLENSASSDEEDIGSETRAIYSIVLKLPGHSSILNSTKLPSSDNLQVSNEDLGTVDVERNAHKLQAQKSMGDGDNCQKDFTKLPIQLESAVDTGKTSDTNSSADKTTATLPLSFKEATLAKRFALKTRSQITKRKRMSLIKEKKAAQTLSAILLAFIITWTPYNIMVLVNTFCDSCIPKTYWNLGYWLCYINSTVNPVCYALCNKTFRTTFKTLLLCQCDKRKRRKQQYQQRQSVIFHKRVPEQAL
Muscarinic acetylcholine receptor M3 (Rattus norvegicus), sequence (P08483 whole entry, looked up): as the sequence (P08483 whole entry) above

For the molecule `COc1ccccc1CNCCCCCCN(C)CCCCCCCCN(C)CCCCCCNCC(=O)N1c2ccccc2C(=O)Nc2cccnc21`, the “Log Ki” value in test [1] is recorded as -7.24. Further, the Kb in test [2] is 575 nM; in [5], 3.09 nM. Further, the inhibition constant (Ki) (usually a dissociation constant, usually derived from enzyme kinetics or from competition with a known ligand) in [3] was 1.7 nM; in test [4], 28.2 nM; in test [7], 794 nM. Besides, in test [6], the Ratio was determined as 190.

Take `CCCCN(CC(=O)N1c2ccccc2C(=O)Nc2cccnc21)CC(=O)N1c2ccccc2C(=O)Nc2cccnc21`: the Kb was greater than 10000 nM in [8] and 1580 nM in [5]. Further, the Ratio in [6] is greater than 6.

For `CCN(CC)CCCCCCN(CC(=O)N1c2ccccc2C(=O)Nc2cccnc21)CC(=O)N1c2ccccc2C(=O)Nc2cccnc21`, the Kb is greater than 10000 nM in [8] and 1050 nM in test [5]. For the same molecule, the Ratio in test [6] was greater than 10.

As to `CN(CCCCCCN)CCCCCCCCN(C)CCCCCCNCC(=O)N1c2ccccc2C(=O)Nc2cccnc21`, the “Log Ki” value in [1] is listed as -7.74. In test [2], the Kb was 661 nM. The values for the Ki in test [4] and in test [7] were 2.69 nM and 468 nM, respectively.

Consider `COc1ccccc1CN(CCCCCCN(C)CCCCCCCCN(C)CCCCCCNCC(=O)N1c2ccccc2C(=O)Nc2cccnc21)CC(=O)N1c2ccccc2C(=O)Nc2cccnc21.O=C(O)C(=O)O.O=C(O)C(=O)O.O=C(O)C(=O)O.O=C(O)C(=O)O`, for which the “Log Ki” value in test [1] is recorded as -8.22. In test [9], the inhibition – broadly, the drop in the measured response relative to a control, in per cent – is less than 50%. Also, the Kb in test [2] was 417 nM; in [5], 1.58 nM. In addition, the inhibition constant Ki in test [3] was 1.58 nM; in [4], 1.86 nM. In [6], the Ratio was 260.

For the molecule `COc1ccccc1CNCCCCCCN(C)CCCCCCCCN(C)CCCCCCN(CC(=O)N1c2ccccc2C(=O)Nc2cccnc21)CC(=O)N1c2ccccc2C(=O)Nc2cccnc21.O=C(O)C(=O)O.O=C(O)C(=O)O.O=C(O)C(=O)O.O=C(O)C(=O)O`, the “Log Ki” value in test [1] is given as -7.9. The results for the Kb in test [2] and in [5] were 447 nM and 4.57 nM, respectively. In addition, the results for the inhibition constant (Ki) in [3], in [4] and in [7] were 18.6 nM, 15.8 nM and 2510 nM, respectively. In addition, in test [6], the Ratio is 98.

Regarding `COc1ccccc1CN(CCCCCCN(C)CCCCCCCCN(C)CCCCCCN(CC(=O)N1c2ccccc2C(=O)Nc2cccnc21)Cc1ccccc1OC)CC(=O)N1c2ccccc2C(=O)Nc2cccnc21.O=C(O)C(=O)O.O=C(O)C(=O)O.O=C(O)C(=O)O.O=C(O)C(=O)O`, the “Log Ki” value in test [1] is given as -7.8. Further, the Kb in [2] is 2040 nM; in test [5], 47.9 nM. Further, the inhibition constant Ki in test [3] is 3.72 nM; in test [4], 1.26 nM; in [7], 251 nM. Moreover, the Ratio in test [6] was determined as 26.

As for `CN(CCCCCCCCN(C)CCCCCCN(CC(=O)N1c2ccccc2C(=O)Nc2cccnc21)CC(=O)N1c2ccccc2C(=O)Nc2cccnc21)CCCCCCN(CC(=O)N1c2ccccc2C(=O)Nc2cccnc21)CC(=O)N1c2ccccc2C(=O)Nc2cccnc21.O=C(O)C(=O)O.O=C(O)C(=O)O.O=C(O)C(=O)O.O=C(O)C(=O)O`, the “Log Ki” value in [1] was -7.05. The Kb in test [2] is 759 nM; in [5], 15.5 nM. The values for the Ki in [3], in [4] and in test [7] were 21.9 nM, 4.79 nM and 155 nM, respectively. For the same molecule, the Ratio in [6] came out at 49.

For the molecule `CCN(CC)CCCCCCN(CC(=O)N1c2ccccc2C(=O)Nc2cccnc21)Cc1ccccc1OC`, the Kb was 1260 nM in test [2] and 178 nM in test [5]. For the same molecule, in [6], the Ratio came to 7.

As for `CN(CCCCCCCCN(C)CCCCCCNCC(=O)N1c2ccccc2C(=O)Nc2cccnc21)CCCCCCNCC(=O)N1c2ccccc2C(=O)Nc2cccnc21`, the “Log Ki” value in [1] is reported as -8.52. The Ki in [3] is 2.4 nM; in [4] it was 1.7 nM; in test [7], 174 nM.

In the case of `CN(CCCCCCN)CCCCCCCCN(C)CCCCCCN(CC(=O)N1c2ccccc2C(=O)Nc2cccnc21)CC(=O)N1c2ccccc2C(=O)Nc2cccnc21.O=C(O)C(=O)O.O=C(O)C(=O)O.O=C(O)C(=O)O.O=C(O)C(=O)O`, the “Log Ki” value in test [1] is reported as -6.72. Further, the Kb in test [2] was 1550 nM; in test [5], 5.89 nM. Also, the Ki in test [3] is 12.9 nM; in test [4], 2.51 nM; in [7], 6760 nM. For the same molecule, the Ratio in test [6] stood at 260.

On to `COc1ccccc1CNCCCCCCNCCCCCCCCNCCCCCCNCc1ccccc1OC` [METHOCTRAMINE], for which the “Log Ki” value in test [1] was -7.58.

Consider `CN(CCCCCCN)CCCCCCCCN(C)CCCCCCN`, for which the results for the Kb in test [2] and in test [5] were 7590 nM and 282 nM, respectively. Further, in [6], the Ratio was 27.

For `CN(CCCCCCCCN(C)CCCCCCN(CC(=O)N1c2ccccc2C(=O)Nc2cccnc21)CC(=O)N1c2ccccc2C(=O)Nc2cccnc21)CCCCCCNCC(=O)N1c2ccccc2C(=O)Nc2cccnc21` [TRIPITRAMINE], in test [1], the “Log Ki” value is given as -7.93.

Consider `CCN(CC)CCCCC1CCN(CC(=O)N2c3ccccc3C(=O)Nc3cccnc32)CC1`, for which, in test [1], the “Log Ki” value is on record as -7.82. Further, the Kb in test [2] is 100 nM. Further, the results for the Ki in test [4] and in test [7] were 105 nM and 251 nM, respectively.

On to `COc1ccccc1CNCCCCCCNCCCCCCCCNCCCCCCN`, for which the Kb was 1550 nM in test [2] and 91.2 nM in [5]. For the same molecule, in test [6], the Ratio stood at 17.

`COc1ccccc1CNCCCCCCN(C)CCCCCCCCN(C)CCCCCCNCc1ccccc1OC`: the Ratio in [6] amounted to 48.

`CCN(CC)CCCCCCNCc1ccccc1OC`: the Kb in test [8] was greater than 10000 nM; in test [5] it was 2510 nM. For the same molecule, the Ratio in test [6] was greater than 4.

Take `CCN(CC)CCCCCCNCC(=O)N1c2ccccc2C(=O)Nc2cccnc21`: the values for the Kb in test [2] and in test [5] were 832 nM and 251 nM, respectively. For the same molecule, the Ratio in test [6] is 3.
